Assay results published in ChEMBL document CHEMBL1155041, “Discovery of N-(2-aminophenyl)-4-[(4-pyridin-3-ylpyrimidin-2-ylamino)methyl]benzamide (MGCD0103), an orally active histone deacetylase inhibitor” (J Med Chem, 2008).
Counter-ions that a name gives are not always drawn. Calls of active or inactive are those of the source. No cut-off for these calls is given here.

How the values were obtained:
HCT-116 [1] = experiment: Induction of apoptosis in HCT116 cells at 1 uM; format: functional, cell-based; conditions: Homo sapiens
Summary of the method: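 Apoptosis was measured in HCT116 cells with a cell-death detection ELISA (nucleosome release), read at 405 nm with a 490 nm reference. Scored positive/negative at 1 µM.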

SW48 [2] = experiment: Antitumor activity against human SW48 cells xenografted in CD1 nude mouse at 60 mg/kg/day, po; format: functional; conditions: read-out: TGI
Summary of the method: (§1)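 Tumors were started from about 2 million cells injected sc into the flank of female CD-1 nude mice aged 8-10 weeks, then serially passaged at least three times. About 30 mg fragments were implanted sc under anesthesia. Dosing was oral, daily, as a solution in PBS acidified with 0.1 N HCl. Tumor volume and body weight were measured three times weekly for ≥2 weeks, with 6-8 animals per group and Student's t-test.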

SW48 [3] = experiment: Antitumor activity against human SW48 cells xenografted in CD1 nude mouse at 90 mg/kg/day, po; format: functional; conditions: read-out: TGI; summary of the method: as §1
SW48 [4] = experiment: Antitumor activity against human SW48 cells xenografted in CD1 nude mouse at 120 mg/kg/day, po; format: functional; conditions: read-out: TGI; summary of the method: as §1
Histone deacetylase 11 = molecular target: T1, Histone deacetylase 11 (Homo sapiens, UniProt Q96DB2); experiment: Inhibition of human recombinant HDAC11 homogeneous fluorescence release assay
T1 sequence (Q96DB2 whole entry): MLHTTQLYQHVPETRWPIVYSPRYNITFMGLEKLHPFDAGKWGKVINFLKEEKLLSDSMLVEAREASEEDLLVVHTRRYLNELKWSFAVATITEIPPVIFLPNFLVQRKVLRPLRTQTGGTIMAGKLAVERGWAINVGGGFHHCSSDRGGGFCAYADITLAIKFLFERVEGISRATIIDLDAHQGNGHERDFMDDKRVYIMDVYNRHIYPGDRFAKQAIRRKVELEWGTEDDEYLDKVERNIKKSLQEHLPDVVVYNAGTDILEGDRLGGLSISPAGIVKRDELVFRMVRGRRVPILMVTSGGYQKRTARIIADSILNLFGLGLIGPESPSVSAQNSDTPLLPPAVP
Summary of the method: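 Boc-Lys(ε-Ac)-AMC substrate then added at 37 °C, with isotype-specific substrate level and time. Trypsin 20 min at RT releases fluorophore, read ex 360/em 470 nm. IC50 from dose-response curves, 6-21 independent experiments.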

HCT-116 [5] = experiment: Antiproliferative activity against human HCT116 cells after 72 hrs by MTT assay; conditions: HCT-116, 72 h
A549 [6] = experiment: Antiproliferative activity against human A549 cells after 72 hrs by MTT assay; conditions: A549, 72 h
DU-145 [7] = experiment: Antiproliferative activity against human Du145 cells after 72 hrs by MTT assay; format: functional, cell-based; conditions: DU-145, 72 h
Summary of the method: (§2)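 Cells (HMEC from a commercial source, others from ATCC) cultured per vendor instructions, exposed to a range of concentrations for 72 h at 37 °C, 5% CO2. MTT at 0.5 mg/mL final for 4 h, then DMF/SDS solubilization overnight, absorbance at 570 nm with 630 nm reference. OD converted to cell number via a growth curve. IC50 is the concentration giving 50% of DMSO-control cell number. At least three independent experiments.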

HMEC = experiment: Antiproliferative activity against HMEC after 72 hrs by MTT assay; format: functional, cell-based; conditions: Homo sapiens; summary of the method: as §2
T-24 = experiment: Induction of H3 histone acetylation in human T24 cells relative to MS275; format: functional, cell-based
Summary of the method: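 Histones were acid-extracted (H2SO4, then acetone precipitation) from treated cells. In the ELISA, 2 µg of histones went onto anti-histone-coated plates and were probed with anti-acetyl-H3 (1:1000). Signal was normalized to total H3 measured on 0.5 µg with anti-H3.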

HCT-116 [8] = experiment: Induction of p21cip/waf1 protein expression in human HCT116 cells relative to MS275; format: functional, cell-based
HCT-116 [9] = experiment: Cell cycle arrest in human HCT116 cells assessed as accumulation at G2/M phase; format: functional, cell-based
Summary of the method: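 Cells treated for 16 h, fixed in 70% ethanol at -20 °C, RNase-treated and stained with propidium iodide (50 µg/mL). DNA content measured by flow cytometry to score G2/M accumulation. EC50 derived.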

[10] = Half life in CD1 mouse at 2.5 to 15 mg/kg, iv; format: ADME, organism-based; design: dose 2.5-15 mg/kg, route intravenous; conditions: in vivo
Summary of the method: (§3)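 Female CD-1 mice, female Sprague-Dawley rats and male beagle dogs were dosed iv or orally. Vehicles: mice, 0.05-0.1 N HCl in saline for both routes. Rats, 0.02-0.1 N HCl in saline iv; for po, HCl/saline with 0.5% HPMC and 0.01% Tween-80, or 0.5% CMC in 50 mM acetate pH 4.0. Dogs, HCl/saline with 40% PEG400 iv; for po, HCl/saline ±PEG400 or 0.5% hydroxyethylcellulose in pH 4.0 acetate. Plasma was collected over time and analyzed by LC-MS/MS.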

Mus musculus [11] = experiment: Volume of distribution in CD1 mouse at 2.5 to 15 mg/kg, iv and po; format: ADME, organism-based; design: dose 2.5-15 mg/kg, route oral; conditions: in vivo; summary of the method: as §3
[12] = Tmax in CD1 mouse at 2.5 to 15 mg/kg, po; format: ADME, organism-based; design: dose 2.5-15 mg/kg, route oral; conditions: in vivo; summary of the method: as §3
Mus musculus [13] = experiment: Cmax in CD1 mouse at 2.5 to 15 mg/kg, po; format: ADME, organism-based; design: dose 2.5-15 mg/kg, route oral; conditions: in vivo; summary of the method: as §3
[14] = Oral bioavailability in CD1 mouse at 2.5 to 15 mg/kg; format: ADME, organism-based; conditions: in vivo
Summary of the method: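 Female CD-1 mice dosed iv 2.5-15 mg/kg and orally 2.5-15 mg/kg. Both routes used 0.05-0.1 N HCl in saline. Plasma collected at various time points and analysed by HPLC-MS/MS. Bioavailability taken from oral versus iv exposure.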

[15] = Half life in Sprague-Dawley rat at 2.5 to 5 mg/kg, iv; format: ADME, organism-based; design: dose 2.5-5 mg/kg, route intravenous; conditions: in vivo; summary of the method: as §3
[16] = Clearance in Sprague-Dawley rat at 2.5 to 5 mg/kg, iv and 2.5 to 50 mg/kg, po; format: ADME, organism-based; conditions: in vivo; summary of the method: as §3
[17] = Volume of distribution at steady state in Sprague-Dawley rat at 2.5 to 5 mg/kg, iv and 2.5 to 50 mg/kg, po; format: ADME, organism-based; conditions: in vivo, read-out: Vdss; summary of the method: as §3
[18] = Tmax in Sprague-Dawley rat at 2.5 to 50 mg/kg, po; format: ADME, organism-based; design: dose 2.5-50 mg/kg, route oral; conditions: in vivo; summary of the method: as §3
Rattus norvegicus = experiment: Cmax in Sprague-Dawley rat at 2.5 to 50 mg/kg, po; format: ADME, organism-based; design: dose 2.5-50 mg/kg, route oral; conditions: in vivo; summary of the method: as §3
[19] = Oral bioavailability in Sprague-Dawley rat at 2.5 to 50 mg/kg; format: ADME, organism-based; conditions: in vivo
Summary of the method: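 Female Sprague-Dawley rats dosed iv 2.5-5 mg/kg in 0.02-0.1 N HCl/saline. Oral doses of 2.5-50 mg/kg were given either in 0.02-0.1 N HCl/saline with 0.5% HPMC and 0.01% Tween-80, or in 0.5% CMC in 50 mM acetate pH 4.0. Plasma sampled at various time points and analysed by HPLC-MS/MS.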

[20] = Half life in Beagle dog at 10 mg/kg, iv; format: ADME, organism-based, Canis lupus familiaris; design: dose 10 mg/kg, route intravenous; conditions: in vivo; summary of the method: as §3
[21] = Clearance in Beagle dog at 10 mg/kg, iv and 7 to 30 mg/kg, po; format: ADME, organism-based, Canis lupus familiaris; conditions: in vivo; summary of the method: as §3
[22] = Volume of distribution at steady state in Beagle dog at 10 mg/kg, iv and 7 to 30 mg/kg, po; format: ADME, organism-based, Canis lupus familiaris; conditions: in vivo, read-out: Vdss; summary of the method: as §3
[23] = Tmax in Beagle dog at 7 to 30 mg/kg, po; format: ADME, organism-based, Canis lupus familiaris; design: dose 7-30 mg/kg, route oral; conditions: in vivo; summary of the method: as §3
Canis familiaris = experiment: Cmax in Beagle dog at 7 to 30 mg/kg, po; format: ADME, organism-based, Canis lupus familiaris; design: dose 7-30 mg/kg, route oral; conditions: in vivo; summary of the method: as §3
[24] = Oral bioavailability in Beagle dog at 7 to 30 mg/kg; format: ADME, organism-based, Canis lupus familiaris; conditions: in vivo; summary of the method: as §3
A-431 [25] = experiment: Antitumor activity against human A431 cells xenografted in CD1 nude mouse at 60 mg/kg/day, po; format: functional; conditions: read-out: TGI; summary of the method: as §1
A-431 [26] = experiment: Antitumor activity against human A431 cells xenografted in CD1 nude mouse at 90 mg/kg/day, po; format: functional; conditions: read-out: TGI; summary of the method: as §1
A549 [27] = experiment: Antitumor activity against human A549 cells xenografted in CD1 nude mouse at 40 mg/kg/day, po; format: functional; conditions: read-out: TGI; summary of the method: as §1
A549 [28] = experiment: Antitumor activity against human A549 cells xenografted in CD1 nude mouse at 60 mg/kg/day, po; format: functional; conditions: read-out: TGI; summary of the method: as §1
DU-145 [29] = experiment: Antitumor activity against human DU145 cells xenografted in CD1 nude mouse at 40 mg/kg/day, po; format: functional; conditions: read-out: TGI; summary of the method: as §1
DU-145 [30] = experiment: Antitumor activity against human DU145 cells xenografted in CD1 nude mouse at 70 mg/kg/day, po; format: functional; conditions: read-out: TGI; summary of the method: as §1
DU-145 [31] = experiment: Antitumor activity against human DU145 cells xenografted in CD1 nude mouse at 80 mg/kg; format: functional; conditions: read-out: TGI; summary of the method: as §1

Nc1ccccc1NC(=O)c1ccc(CNc2nccc(-c3cccnc3)n2)cc1
Activity (HCT-116 [1]): Active

Nc1ccccc1NC(=O)c1ccc(CNc2nccc(-c3cccnc3)n2)cc1 [MOCETINOSTAT DIHYDROBROMIDE]
inhibition in vivo at 60 mg/kg/day (SW48 [2]): 64%
inhibition in vivo at 90 mg/kg/day (SW48 [3]): 70%
inhibition in vivo at 120 mg/kg/day (SW48 [4]): 93%

Nc1ccccc1NC(=O)c1ccc(CNc2nccc(-c3cccnc3)n2)cc1 [MOCETINOSTAT]
IC50 (Histone deacetylase 11): 590 nM
IC50 (HCT-116 [5]): 290 nM
IC50 (A549 [6]): 900 nM
IC50 (DU-145 [7]): 670 nM
IC50 (HMEC): 20000 nM
EC50 (T-24): 1380 nM
EC50 (HCT-116 [8]): 450 nM
EC50 (HCT-116 [9]): < 1000 nM
half-life [10]: 36 min
Vdss (Mus musculus [11]): 0.35 L/kg
Tmax [12]: 15 min
Cmax normalised (Mus musculus [13]): 0.086 µM/mg/kg
bioavailability [14]: 12%
half-life [15]: 42 min
clearance [16]: 28.3 mL/min/kg
Vd [17]: 0.91 L/kg
Tmax [18]: 35.4 min
Cmax normalised (Rattus norvegicus): 0.3 µM/mg/kg
bioavailability [19]: 47%
half-life [20]: 78 min
clearance [21]: 33.3 mL/min/kg
Vd [22]: 0.8 L/kg
Tmax [23]: 17.4 min
Cmax normalised (Canis familiaris): 0.0029 µM/mg/kg
bioavailability [24]: 1%
inhibition in vivo at 60 mg/kg/day (A-431 [25]): 30%
inhibition in vivo at 90 mg/kg/day (A-431 [26]): 64%
inhibition in vivo at 40 mg/kg/day (A549 [27]): 56%
inhibition in vivo at 60 mg/kg/day (A549 [28]): 73%
inhibition in vivo at 40 mg/kg/day (DU-145 [29]): 4%
inhibition in vivo at 70 mg/kg/day (DU-145 [30]): 47%
inhibition in vivo at 80 mg/kg (DU-145 [31]): 82%
